ChEMBL document CHEMBL5705899 (Biochem J, 2014)
Calls of active or inactive are those of the source. The rule behind the calls is not given here.

Experiments:
[1] = target: Ribosomal protein S6 kinase alpha-2 (Homo sapiens) (UniProt Q15349); assay: Inhibition of human RPS6KA2 at 1 uM using bio-4xCHKT as substrate in presence of 33P-ATP by ProQinase assay
Homo sapiens = organism: Homo sapiens; assay: Inhibition of recombinant human MKK1 (2 to 393 residues) expressed in Escherichia coli assessed as remaining activity at 1 uM using MBP as substrate incubated for 30 mins in presence of [gamma-33P]ATP by filter binding method relative to control
[2] = target: Serine/threonine-protein kinase 16 (Homo sapiens) (UniProt O75716); assay: Inhibition of recombinant human N-terminal GST-tagged MPSK1 (1 to 305 residues) expressed in Escherichia coli assessed as remaining activity at 1 uM using RRHYYYDTHTNTYYLRTFGHNTRR as substrate incubated for 30 mins in presence of [gamma-33P]ATP by filter binding method relative to control
[3] = target: Serine/threonine-protein kinase PAK 2 (Homo sapiens) (UniProt Q13177); assay: Inhibition of PAK2 (unknown origin) assessed as remaining activity at 1 uM relative to control
How it was run: (§1)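 Dundee panel of 140 protein kinases, tested at a single 1 μM concentration. Each assay was run in triplicate. Remaining activity is expressed relative to a control reaction without inhibitor, as mean ± S.D. Conditions for each kinase were those of the screening centre.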

[4] = target: Dual specificity tyrosine-phosphorylation-regulated kinase 2 (Homo sapiens) (UniProt Q92630); assay: Inhibition of recombinant human N-terminal GST-tagged DYRK2 (3 to 528 residues) expressed in Escherichia coli assessed as remaining activity at 1 uM using KKISGRLSPIMTEQ as substrate incubated for 30 mins in presence of [gamma-33P]ATP by filter binding method relative to control
[5] = target: Ephrin type-B receptor 4 (Homo sapiens) (UniProt P54760); assay: Inhibition of recombinant human N-terminal His6-tagged EPHB4 (561 to 987 residues) expressed in baculovirus infected Sf21 cells assessed as remaining activity at 1 uM using Poly (Glu,Tyr) as substrate incubated for 30 mins in presence of [gamma-33P]ATP by filter binding method relative to control
[6] = target: Mitogen-activated protein kinase kinase kinase kinase 5 (Homo sapiens) (UniProt Q9Y4K4); assay: Inhibition of MAP4K5 (unknown origin) assessed as remaining activity at 1 uM relative to control; how it was run: as §1
[7] = target: Serine/threonine-protein kinase ULK1 (Homo sapiens) (UniProt O75385); assay: Inhibition of recombinant human ULK1 (2 to 1050 residues) expressed in baculovirus infected Sf21 cells assessed as remaining activity at 1 uM using MBP as substrate incubated for 30 mins in presence of [gamma-33P]ATP by filter binding method relative to control
[8] = target: Serine/threonine-protein kinase BRSK2 (Homo sapiens) (UniProt Q8IWQ3); assay: Inhibition of recombinant human N-terminal His6-tagged BRSK2 (2 to 674 residues) expressed in baculovirus infected Sf21 cells assessed as remaining activity at 1 uM using KKLNRTLSFAEPG as substrate incubated for 30 mins in presence of [gamma-33P]ATP by filter binding method relative to control
[9] = target: Tyrosine-protein kinase Yes (Homo sapiens) (UniProt P07947); assay: Inhibition of recombinant human N-terminal His6-tagged YES1 (1 to 543 residues) expressed in baculovirus infected Sf21 cells assessed as remaining activity at 1 uM using Poly(Glu,Tyr) as substrate incubated for 30 mins in presence of [gamma-33P]ATP by filter binding method relative to control
[10] = target: BDNF/NT-3 growth factors receptor (Homo sapiens) (UniProt Q16620); assay: Inhibition of human TRKB at 1 uM using polyEY as substrate in presence of 33P-ATP by ProQinase assay
[11] = target: Tyrosine-protein kinase Fyn (Homo sapiens) (UniProt P06241); assay: Inhibition of human FYN at 1 uM using polyEY as substrate in presence of 33P-ATP by ProQinase assay
[12] = target: Eukaryotic elongation factor 2 kinase (Homo sapiens) (UniProt O00418); assay: Inhibition of human EEF2K at 1 uM using RBER-GSK3 as substrate in presence of 33P-ATP by ProQinase assay
[13] = target: Mitogen-activated protein kinase kinase kinase 10 (Homo sapiens) (UniProt Q02779); assay: Inhibition of human MAP3K10 at 1 uM using histon H2B as substrate in presence of 33P-ATP by ProQinase assay
[14] = target: NUAK family SNF1-like kinase 2 (Homo sapiens) (UniProt Q9H093); assay: Inhibition of human SNARK at 1 uM using histone H2B as substrate in presence of 33P-ATP by ProQinase assay
[15] = target: Inhibitor of nuclear factor kappa-B kinase subunit beta (Homo sapiens) (UniProt O14920); assay: Inhibition of human IKKbeta at 1 uM using RBER-CHKtide as substrate in presence of 33P-ATP by ProQinase assay
[16] = target: Phosphorylase b kinase gamma catalytic chain, liver/testis isoform (Homo sapiens) (UniProt P15735); assay: Inhibition of human PHKG2 at 1 uM using RBER-CHKtide as substrate in presence of 33P-ATP by ProQinase assay
[17] = target: Mitogen-activated protein kinase kinase kinase 11 (Homo sapiens) (UniProt Q16584); assay: Inhibition of human MAP3K11 at 1 uM using MBP as substrate in presence of 33P-ATP by ProQinase assay
[18] = target: Myosin light chain kinase (Homo sapiens) (UniProt Q32MK0); assay: Inhibition of human MYLK3 at 1 uM using RB-S6P as substrate in presence of 33P-ATP by ProQinase assay
[19] = target: Calcium/calmodulin-dependent protein kinase type 1D (Homo sapiens) (UniProt Q8IU85); assay: Inhibition of human CAMK1D at 1 uM using RBER-CHKtide as substrate in presence of 33P-ATP by ProQinase assay
[20] = target: Calcium/calmodulin-dependent protein kinase type II subunit beta (Homo sapiens) (UniProt Q13554); assay: Inhibition of human CAMK2B at 1 uM using RBER-CHKtide as substrate in presence of 33P-ATP by ProQinase assay
[21] = target: Calcium/calmodulin-dependent protein kinase type II subunit alpha (Homo sapiens) (UniProt Q9UQM7); assay: Inhibition of human CAMK2A at 1 uM using RBER-CHKtide as substrate in presence of 33P-ATP by ProQinase assay
[22] = target: Choline/ethanolamine kinase (Homo sapiens) (UniProt Q9Y259); assay: Inhibition of recombinant human N-terminal GST-tagged CHKbeta (1 to 395 residues) expressed in Escherichia coli at 1 uM using choline chloride as substrate incubated for 40 mins by ADP-Glo assay
[23] = target: Phosphatidylinositol 4-kinase type 2-alpha (Homo sapiens, UniProt Q9BTU6); assay: Inhibition of PI4K2alpha (unknown origin) at 1 uM
[24] = target: Phosphatidylinositol 4-phosphate 5-kinase type-1 gamma (Homo sapiens, UniProt O60331); assay: Inhibition of human PIP5K1C using PI/PS as substrate by ADP-Glo assay

Chain of Inhibitor of nuclear factor kappa-B kinase subunit beta (Homo sapiens) (O14920 whole entry, canonical isoform): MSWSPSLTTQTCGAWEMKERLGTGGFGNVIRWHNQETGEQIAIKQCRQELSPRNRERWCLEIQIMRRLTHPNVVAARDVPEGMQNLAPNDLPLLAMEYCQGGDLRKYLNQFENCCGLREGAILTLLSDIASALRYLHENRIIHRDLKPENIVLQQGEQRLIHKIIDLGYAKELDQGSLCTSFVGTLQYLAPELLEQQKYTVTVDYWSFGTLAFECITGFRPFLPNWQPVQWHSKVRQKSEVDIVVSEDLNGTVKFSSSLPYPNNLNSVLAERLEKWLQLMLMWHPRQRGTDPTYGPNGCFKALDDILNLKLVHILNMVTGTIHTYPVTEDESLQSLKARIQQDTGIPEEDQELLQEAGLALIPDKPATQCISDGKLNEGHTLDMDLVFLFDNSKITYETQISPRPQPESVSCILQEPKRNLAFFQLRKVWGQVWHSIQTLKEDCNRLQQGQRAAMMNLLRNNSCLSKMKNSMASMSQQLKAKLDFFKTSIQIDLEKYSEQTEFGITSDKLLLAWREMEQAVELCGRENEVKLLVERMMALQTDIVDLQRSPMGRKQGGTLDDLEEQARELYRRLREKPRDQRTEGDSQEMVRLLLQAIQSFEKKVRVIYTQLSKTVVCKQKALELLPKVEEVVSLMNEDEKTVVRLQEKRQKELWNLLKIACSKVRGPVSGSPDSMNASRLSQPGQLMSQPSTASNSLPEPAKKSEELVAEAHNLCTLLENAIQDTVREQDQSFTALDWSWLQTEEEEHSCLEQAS
Chain of Phosphorylase b kinase gamma catalytic chain, liver/testis isoform (Homo sapiens) (P15735 whole entry, canonical isoform): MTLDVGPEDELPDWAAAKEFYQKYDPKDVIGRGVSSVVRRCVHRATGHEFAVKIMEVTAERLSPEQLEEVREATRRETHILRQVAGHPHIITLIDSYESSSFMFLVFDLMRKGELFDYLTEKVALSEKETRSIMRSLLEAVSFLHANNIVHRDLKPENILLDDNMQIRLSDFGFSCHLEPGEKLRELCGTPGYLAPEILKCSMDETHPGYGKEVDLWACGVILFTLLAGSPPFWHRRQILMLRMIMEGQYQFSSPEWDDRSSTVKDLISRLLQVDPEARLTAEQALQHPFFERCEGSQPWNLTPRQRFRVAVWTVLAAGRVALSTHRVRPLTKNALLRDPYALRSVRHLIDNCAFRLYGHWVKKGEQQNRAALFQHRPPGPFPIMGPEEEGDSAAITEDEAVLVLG
Chain of Myosin light chain kinase (Homo sapiens) (Q32MK0 whole entry): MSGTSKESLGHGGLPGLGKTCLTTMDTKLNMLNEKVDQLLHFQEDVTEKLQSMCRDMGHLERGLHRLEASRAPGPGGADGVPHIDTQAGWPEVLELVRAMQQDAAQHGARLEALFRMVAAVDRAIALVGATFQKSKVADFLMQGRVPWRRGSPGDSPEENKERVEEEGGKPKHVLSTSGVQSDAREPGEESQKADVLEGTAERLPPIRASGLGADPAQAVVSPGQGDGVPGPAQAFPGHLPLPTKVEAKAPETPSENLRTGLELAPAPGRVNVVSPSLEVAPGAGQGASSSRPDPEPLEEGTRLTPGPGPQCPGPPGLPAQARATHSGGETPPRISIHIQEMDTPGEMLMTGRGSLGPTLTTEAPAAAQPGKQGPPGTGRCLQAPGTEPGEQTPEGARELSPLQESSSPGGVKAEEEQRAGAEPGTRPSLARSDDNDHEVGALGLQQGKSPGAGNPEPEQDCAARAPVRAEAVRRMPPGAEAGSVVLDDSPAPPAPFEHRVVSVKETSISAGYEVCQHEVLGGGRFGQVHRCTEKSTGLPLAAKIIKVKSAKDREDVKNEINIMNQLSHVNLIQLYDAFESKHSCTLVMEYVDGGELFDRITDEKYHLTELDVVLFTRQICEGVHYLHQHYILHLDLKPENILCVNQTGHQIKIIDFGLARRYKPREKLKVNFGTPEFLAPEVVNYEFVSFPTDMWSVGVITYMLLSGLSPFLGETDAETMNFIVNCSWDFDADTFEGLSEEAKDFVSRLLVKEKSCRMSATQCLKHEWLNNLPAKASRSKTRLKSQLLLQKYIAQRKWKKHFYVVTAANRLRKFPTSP
Chain of BDNF/NT-3 growth factors receptor (Homo sapiens) (Q16620 32-822 limits assumed): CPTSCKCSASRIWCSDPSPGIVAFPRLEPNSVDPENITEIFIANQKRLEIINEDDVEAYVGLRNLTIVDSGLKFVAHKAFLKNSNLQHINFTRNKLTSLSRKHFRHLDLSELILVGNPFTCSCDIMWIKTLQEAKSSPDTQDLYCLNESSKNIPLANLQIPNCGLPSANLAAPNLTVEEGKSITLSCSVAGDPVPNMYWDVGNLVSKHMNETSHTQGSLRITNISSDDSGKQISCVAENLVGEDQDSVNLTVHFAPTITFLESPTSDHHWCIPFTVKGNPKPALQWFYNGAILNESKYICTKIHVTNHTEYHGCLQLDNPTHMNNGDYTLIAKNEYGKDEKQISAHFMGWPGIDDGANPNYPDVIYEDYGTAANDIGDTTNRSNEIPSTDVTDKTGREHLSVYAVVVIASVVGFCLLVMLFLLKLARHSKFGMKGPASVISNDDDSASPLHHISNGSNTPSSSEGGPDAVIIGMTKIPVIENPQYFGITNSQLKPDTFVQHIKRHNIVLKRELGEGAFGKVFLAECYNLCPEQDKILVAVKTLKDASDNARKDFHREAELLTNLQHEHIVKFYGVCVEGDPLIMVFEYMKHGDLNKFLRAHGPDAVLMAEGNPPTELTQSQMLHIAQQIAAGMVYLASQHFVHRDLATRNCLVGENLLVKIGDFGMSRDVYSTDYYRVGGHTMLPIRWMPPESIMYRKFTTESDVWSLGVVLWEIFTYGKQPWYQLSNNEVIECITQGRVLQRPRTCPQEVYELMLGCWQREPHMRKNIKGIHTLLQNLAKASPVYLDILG
Chain of Eukaryotic elongation factor 2 kinase (Homo sapiens) (O00418 whole entry): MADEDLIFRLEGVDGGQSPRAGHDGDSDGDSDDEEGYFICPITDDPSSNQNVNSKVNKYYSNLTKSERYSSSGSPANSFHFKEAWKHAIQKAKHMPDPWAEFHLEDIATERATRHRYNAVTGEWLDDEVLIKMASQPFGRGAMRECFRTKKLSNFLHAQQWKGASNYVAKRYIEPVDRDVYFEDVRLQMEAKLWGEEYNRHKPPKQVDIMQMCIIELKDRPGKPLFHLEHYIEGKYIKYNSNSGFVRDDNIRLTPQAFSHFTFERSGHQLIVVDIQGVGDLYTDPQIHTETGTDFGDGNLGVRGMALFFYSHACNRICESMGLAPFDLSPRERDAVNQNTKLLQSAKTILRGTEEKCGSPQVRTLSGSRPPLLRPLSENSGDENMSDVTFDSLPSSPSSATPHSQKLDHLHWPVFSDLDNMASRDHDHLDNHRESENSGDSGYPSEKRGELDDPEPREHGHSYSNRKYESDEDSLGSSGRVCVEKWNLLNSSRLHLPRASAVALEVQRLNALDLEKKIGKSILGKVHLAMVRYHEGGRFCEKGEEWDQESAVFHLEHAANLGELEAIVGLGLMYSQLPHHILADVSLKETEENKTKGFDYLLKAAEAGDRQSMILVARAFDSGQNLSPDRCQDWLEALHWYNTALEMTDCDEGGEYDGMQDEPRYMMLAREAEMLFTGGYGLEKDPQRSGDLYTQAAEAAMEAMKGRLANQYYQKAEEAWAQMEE
Chain of Mitogen-activated protein kinase kinase kinase 10 (Homo sapiens) (Q02779 whole entry, looked up): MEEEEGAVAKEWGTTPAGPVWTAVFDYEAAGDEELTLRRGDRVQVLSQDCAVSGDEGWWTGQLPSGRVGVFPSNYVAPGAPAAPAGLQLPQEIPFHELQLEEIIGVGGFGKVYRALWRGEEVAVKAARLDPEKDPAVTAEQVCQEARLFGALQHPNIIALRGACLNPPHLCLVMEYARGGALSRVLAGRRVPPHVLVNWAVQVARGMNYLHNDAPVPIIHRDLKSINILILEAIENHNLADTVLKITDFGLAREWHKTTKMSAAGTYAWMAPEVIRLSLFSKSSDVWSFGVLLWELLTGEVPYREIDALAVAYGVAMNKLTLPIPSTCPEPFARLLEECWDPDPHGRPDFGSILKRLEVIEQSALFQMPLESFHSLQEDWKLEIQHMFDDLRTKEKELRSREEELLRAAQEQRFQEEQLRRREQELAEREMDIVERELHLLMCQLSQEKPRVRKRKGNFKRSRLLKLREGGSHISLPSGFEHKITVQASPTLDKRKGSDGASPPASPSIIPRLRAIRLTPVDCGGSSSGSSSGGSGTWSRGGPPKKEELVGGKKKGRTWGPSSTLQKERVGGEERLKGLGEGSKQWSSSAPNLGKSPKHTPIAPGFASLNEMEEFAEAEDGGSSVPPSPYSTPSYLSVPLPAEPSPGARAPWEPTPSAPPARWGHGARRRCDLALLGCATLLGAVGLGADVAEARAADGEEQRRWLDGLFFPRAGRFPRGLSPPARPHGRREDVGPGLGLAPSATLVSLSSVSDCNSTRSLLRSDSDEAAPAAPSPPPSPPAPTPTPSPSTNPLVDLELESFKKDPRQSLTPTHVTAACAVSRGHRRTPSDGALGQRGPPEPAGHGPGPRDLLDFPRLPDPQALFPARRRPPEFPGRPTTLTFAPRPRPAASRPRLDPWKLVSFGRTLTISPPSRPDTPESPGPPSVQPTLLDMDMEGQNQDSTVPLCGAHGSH
Chain of Serine/threonine-protein kinase PAK 2 (Homo sapiens) (Q13177 whole entry): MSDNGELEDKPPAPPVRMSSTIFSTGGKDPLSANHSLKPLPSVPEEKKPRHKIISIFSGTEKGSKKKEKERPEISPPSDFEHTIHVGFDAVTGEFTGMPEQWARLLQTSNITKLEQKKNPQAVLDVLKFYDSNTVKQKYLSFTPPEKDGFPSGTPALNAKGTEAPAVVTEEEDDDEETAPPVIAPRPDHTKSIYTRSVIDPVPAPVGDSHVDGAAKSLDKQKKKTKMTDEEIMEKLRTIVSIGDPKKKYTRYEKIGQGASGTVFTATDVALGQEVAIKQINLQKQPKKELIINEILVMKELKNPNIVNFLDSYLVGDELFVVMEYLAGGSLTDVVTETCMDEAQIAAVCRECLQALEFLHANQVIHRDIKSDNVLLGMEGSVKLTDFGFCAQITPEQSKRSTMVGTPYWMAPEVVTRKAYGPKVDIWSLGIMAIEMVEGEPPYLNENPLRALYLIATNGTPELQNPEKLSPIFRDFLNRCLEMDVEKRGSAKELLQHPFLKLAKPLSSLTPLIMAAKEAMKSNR

CC(C)(O)CNc1ncc(-c2ccnc(Nc3ccnc(Cl)c3)n2)c(CC2CC2)n1
inhibition [1]: inactive
Activity (Homo sapiens): 122%
Activity [2]: 118%
Activity [3]: 111%
Activity [4]: 109%
Activity [5]: 106%
Activity [6]: 105%
Activity [7]: 98%
Activity [8]: 98%
Activity [9]: 77%
inhibition [10]: inactive
inhibition [11]: inactive
inhibition [12]: inactive
inhibition [13]: inactive
inhibition [14]: inactive
inhibition [15]: inactive
inhibition [16]: inactive
inhibition [17]: inactive
inhibition [18]: inactive
inhibition [19]: inactive
inhibition [20]: inactive
inhibition [21]: inactive
inhibition [22]: inactive
inhibition [23]: inactive
IC50 [24]: 3.37 µM
